This note sets out measurements from ChEMBL document CHEMBL1147605, “Syntheses and biological evaluation of new fluoroquinolone antibacterials containing chiral oxiimino pyrrolidine” (Bioorg Med Chem Lett, 2004).

Series [1] can be described thus: Plasma concentration for the compound was determined in rats at 50 mg/kg dose. In kind it is ADME, organism-based. More on the design: dose 50 mg/kg. Particulars: rat. Put shortly:
(§1)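 Pharmacokinetics were measured in SD rats given 50mg/kg, reporting Cmax, Tmax, T1/2 and AUC.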

Series [2] has as its system Staphylococcus aureus. The series can be described thus: In vitro antibacterial activity against the Methicillin-Resistant Staphylococcus aureus (MRSA) 692 E. In kind it is functional. Summed up:
(§2)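 MICs by agar dilution following National Committee for Clinical Laboratory Standards recommendations; all strains obtained from Hoechst.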

In series [3] the test system is Staphylococcus aureus. The series is described as follows: In vitro antibacterial activity against the Methicillin-Resistant Staphylococcus aureus (MRSA) 690 E. In kind it is functional. Summed up: as §2
Series [4] relates to Staphylococcus aureus. The series can be described thus: In vitro antibacterial activity against the Staphylococcus aureus SG511. In kind it is functional.
A further series relates to V79-4. The series can be described thus: Cytotoxicity was determined for the compound in V79-4 cell line. In kind it is functional, cell-based. Particulars: Cricetulus griseus.
The nature of series [5]: Time for maximum plasma concentration reached by compound was determined in rats at 50 mg/kg dose. The series is classed as ADME, organism-based. On the set-up: dose 50 mg/kg. Particulars: rat. Summed up:
as §1

Series [6] concerns Pseudomonas aeruginosa. The series is described as follows: In vitro antibacterial activity against the Ofloxacin Resistant Pseudomonas aeruginosa 279II. The series is classed as functional. Put shortly: as §2
Series [7] concerns Staphylococcus aureus. The series is described as follows: In vitro antibacterial activity against the Ofloxacin Resistant Staphylococcus aureus 303. In kind it is functional. Put shortly: as §2
For the next series, the system named is HepG2. The series can be described thus: Cytotoxicity was determined for the compound in HepG2 cell line. In kind it is functional, cell-based. Particulars: Homo sapiens.
Series [8] concerns Staphylococcus aureus. The series can be described thus: In vitro antibacterial activity against the Ofloxacin Resistant Staphylococcus aureus 293. In kind it is functional. Summed up:
as §2

A further series relates to Klebsiella. The series is described as follows: In vitro antibacterial activity against the Ofloxacin Resistant Klebsiella species 30-92. In kind it is functional. Summed up: as §2
In series [9] the test system is Pseudomonas aeruginosa. The series is described as follows: In vitro antibacterial activity against the Pseudomonas aeruginosa 1771M. In kind it is functional.
The subject of series [10] is Streptococcus pyogenes. The series can be described thus: In vitro antibacterial activity against the Streptococcus pyogenes 308A. The series is classed as functional.
Series [11] deals with Escherichia coli. The series can be described thus: In vitro antibacterial activity against the Escherichia coli DC 2. The series is classed as functional.
The test system of series [12] is Staphylococcus aureus. The series is described as follows: In vitro antibacterial activity against the Methicillin-Resistant Staphylococcus aureus (MRSA) 697 E. The series is classed as functional. Put shortly: as §2
For series [13], the system named is Escherichia coli. The series is described as follows: In vitro antibacterial activity against the Escherichia coli 078. In kind it is functional.
A short description of series [14]: Half-life period for the compound was determined in rats at 50 mg/kg dose. The series is classed as ADME, organism-based. More on the design: dose 50 mg/kg. Particulars: rat, in vivo.
Series [15] concerns Staphylococcus epidermidis. The series is described as follows: In vitro antibacterial activity against the Ofloxacin Resistant Staphylococcus epidermidis 319. The series is classed as functional. Put shortly:
as §2

Series [16] deals with Staphylococcus aureus. The series can be described thus: In vitro antibacterial activity against the Methicillin-Resistant Staphylococcus aureus (MRSA) 707 E. The series is classed as functional. Put shortly:
as §2

For another series, the system named is Salmonella typhimurium. The series can be described thus: In vitro antibacterial activity against the Salmonella Typhimurium. The series is classed as functional, Salmonella enterica subsp. enterica serovar Typhimurium. Particulars: Salmonella enterica.
The next series has as its system Enterococcus sp. The series is described as follows: In vitro antibacterial activity against the Ofloxacin Resistant Enterococcus knothe 101. The series is classed as functional. Put shortly: as §2
For series [17], the system named is Pseudomonas aeruginosa. The series is described as follows: In vitro antibacterial activity against the Pseudomonas aeruginosa 1592E. The series is classed as functional.
Series [18] deals with Staphylococcus aureus. The series is described as follows: In vitro antibacterial activity against the Methicillin-Resistant Staphylococcus aureus (MRSA) 705 E. In kind it is functional. Summed up:
as §2

In series [19] the test system is Staphylococcus epidermidis. The series is described as follows: In vitro antibacterial activity against the Ofloxacin Resistant Staphylococcus epidermidis 291. The series is classed as functional. Summed up: as §2
The test system of series [20] is Staphylococcus aureus. The series can be described thus: In vitro antibacterial activity against the Methicillin-Resistant Staphylococcus aureus (MRSA) 701 E. The series is classed as functional. Summed up:
as §2

For a further series, the system named is Enterobacter cloacae. The series can be described thus: In vitro antibacterial activity against the Enterobacter cloacae 1321 E. The series is classed as functional.
For series [21], the system named is Streptococcus pyogenes. The series is described as follows: In vitro antibacterial activity against the Streptococcus pyogenes 77A. The series is classed as functional.
Series [22] concerns Staphylococcus aureus. The series can be described thus: In vitro antibacterial activity against the Ofloxacin Resistant Staphylococcus aureus 179. The series is classed as functional. Summed up:
as §2

A short description of series [23]: Maximum plasma concentration reached by compound was determined in rats at 50 mg/kg dose. The series is classed as ADME, organism-based. On the set-up: dose 50 mg/kg. Particulars: rat. Summed up: as §1
The test system of series [24] is Staphylococcus aureus. The series is described as follows: In vitro antibacterial activity against the Staphylococcus aureus 285. The series is classed as functional.

Values after ≈ are worked out from the molar mass of the structure shown.

Usually AUC stands for the area under the concentration-time curve, a measure of exposure. A higher AUC goes with high exposure. As a reminder, the MIC is the smallest concentration in the dilution series that meets the test's criterion for growth inhibition. A lower MIC goes with inhibition by little substance. One may read the IC50 as the concentration needed to halve the response being measured. Low values mean higher potency, high ones lower potency. For orientation: Tmax means the time from dosing to the highest level. The term half-life denotes the time needed for the level to fall by half in the phase considered. What is called Cmax is the maximum level reached in the sampled fluid or tissue. The compound `CO/N=C1\CN(c2c(F)c(N)c3c(=O)c(C(=O)O)cn(C4CC4)c3c2F)C[C@]1(C)CN.Cl` showed an AUC in series [1] of 68800 ng·h/mL. In addition, the MIC in the series with Staphylococcus aureus [2] was less than 0.002 µg/mL; against Staphylococcus aureus [3], less than 0.002 µg/mL; against Staphylococcus aureus [4], less than 0.002 µg/mL; in the series with Pseudomonas aeruginosa [6], 3.12 µg/mL; in the series on Staphylococcus aureus [7] it was 0.013 µg/mL; against Staphylococcus aureus [8], 0.013 µg/mL. Further, the MIC in the series with Klebsiella was 0.781 µg/mL; in the series with Pseudomonas aeruginosa [9], 0.195 µg/mL; against Streptococcus pyogenes [10] it was 0.004 µg/mL; against Escherichia coli [11], less than 0.002 µg/mL; against Staphylococcus aureus [12], less than 0.002 µg/mL; against Escherichia coli [13] it was less than 0.002 µg/mL. Moreover, the MIC was 0.025 µg/mL in [15]; less than 0.002 µg/mL against Staphylococcus aureus [16]; less than 0.002 µg/mL with Salmonella typhimurium; 0.013 µg/mL against Enterococcus sp.; 0.391 µg/mL with Pseudomonas aeruginosa [17]; less than 0.002 µg/mL against Staphylococcus aureus [18]. Further, the MIC in series [19] is 0.049 µg/mL; with Staphylococcus aureus [20], less than 0.002 µg/mL; against Enterobacter cloacae, less than 0.002 µg/mL; in the series with Streptococcus pyogenes [21], less than 0.002 µg/mL; against Staphylococcus aureus [22], 0.013 µg/mL. For the same compound, the half-maximal inhibitory concentration (IC50) amounted to 0.21 µg/mL in the series on V79-4 and 11.6 µg/mL with HepG2. Further, the time to peak (Tmax) in series [5] was found to be 1 h. Further, in series [14], the half-life was 6.94 h. In series [23], this compound had a Cmax of 6670 ng/mL.
For `CO/N=C1\CN(c2c(F)c(N)c3c(=O)c(C(=O)O)cn(C4CC4)c3c2F)C[C@@]1(C)CN.Cl`, the MIC in the series with Staphylococcus aureus [2] was 0.004 µg/mL; with Staphylococcus aureus [3], 0.004 µg/mL; in the series on Staphylococcus aureus [4] it was less than 0.002 µg/mL; with Pseudomonas aeruginosa [6], 3.12 µg/mL; in the series on Staphylococcus aureus [7] it was 0.195 µg/mL; in the series with Staphylococcus aureus [8] it was 0.195 µg/mL. Also, the minimal inhibitory concentration (MIC) against Klebsiella is 1.56 µg/mL; against Pseudomonas aeruginosa [9] it was 0.195 µg/mL; against Streptococcus pyogenes [10] it was 0.049 µg/mL; in the series on Escherichia coli [11], 0.013 µg/mL; in the series with Staphylococcus aureus [12], 0.004 µg/mL; with Escherichia coli [13], 0.004 µg/mL. The MIC is 0.781 µg/mL in series [15]; less than 0.002 µg/mL against Salmonella typhimurium; 0.195 µg/mL against Enterococcus sp.; 0.391 µg/mL against Pseudomonas aeruginosa [17]; 0.007 µg/mL in the series with Staphylococcus aureus [18]; 0.391 µg/mL in series [19]. The MIC is 0.007 µg/mL against Staphylococcus aureus [20]; less than 0.002 µg/mL in the series on Enterobacter cloacae; 0.013 µg/mL in the series on Streptococcus pyogenes [21]; 0.195 µg/mL against Staphylococcus aureus [22]; 0.004 µg/mL in the series on Staphylococcus aureus [24].
For `CO/N=C1\CN(c2cc3c(cc2F)c(=O)c(C(=O)O)cn3C2CC2)CC1(C)CN.Cl` (stereo not drawn), the MIC was 0.007 µg/mL against Staphylococcus aureus [4]; 0.391 µg/mL against Pseudomonas aeruginosa [9]; 0.098 µg/mL with Streptococcus pyogenes [10]; 0.025 µg/mL against Escherichia coli [11]; 0.013 µg/mL against Escherichia coli [13]; 0.013 µg/mL against Salmonella typhimurium. Also, the MIC with Pseudomonas aeruginosa [17] was found to be 0.781 µg/mL; against Enterobacter cloacae it was 0.013 µg/mL; with Streptococcus pyogenes [21], 0.013 µg/mL; in the series on Staphylococcus aureus [24] it was 0.013 µg/mL.
As for `CO/N=C1\CN(c2c(F)cc3c(=O)c(C(=O)O)cn(C4CC4)c3c2F)CC1(C)CN.Cl` (stereo not drawn), the minimum inhibitory concentration (MIC) is 0.013 µg/mL in the series with Staphylococcus aureus [4]; 0.781 µg/mL in the series on Pseudomonas aeruginosa [9]; 0.098 µg/mL against Streptococcus pyogenes [10]; 0.049 µg/mL with Escherichia coli [11]; 0.025 µg/mL against Escherichia coli [13]; 0.025 µg/mL against Salmonella typhimurium. Also, the minimum inhibitory concentration (MIC) worked out at 1.56 µg/mL in the series with Pseudomonas aeruginosa [17], 0.013 µg/mL in the series with Enterobacter cloacae, 0.025 µg/mL against Streptococcus pyogenes [21] and 0.013 µg/mL against Staphylococcus aureus [24].
`O=C(O)c1cn(C2CC2)c2cc(N3CCNCC3)c(F)cc2c1=O` [CIPROFLOXACIN]: the area under the curve (AUC) in series [1] amounted to 12700 ng·h/mL. Besides, the MIC in the series on Staphylococcus aureus [2] is 0.391 µg/mL (≈ 1.18 µM); with Staphylococcus aureus [3] it was 0.391 µg/mL (≈ 1.18 µM); in the series on Staphylococcus aureus [4] it was 0.195 µg/mL (≈ 0.589 µM); in the series on Staphylococcus aureus [7], 12.5 µg/mL (≈ 37.7 µM); against Staphylococcus aureus [8], 12.5 µg/mL (≈ 37.7 µM); against Klebsiella, 1.56 µg/mL (≈ 4.72 µM). Moreover, the minimal inhibitory concentration (MIC) with Pseudomonas aeruginosa [9] came out at 0.098 µg/mL (≈ 0.296 µM); in the series on Streptococcus pyogenes [10], 3.12 µg/mL (≈ 9.43 µM); against Escherichia coli [11], 0.098 µg/mL (≈ 0.296 µM); with Staphylococcus aureus [12], 0.391 µg/mL (≈ 1.18 µM); in series [15] it was 100 µg/mL (≈ 302 µM); in the series with Staphylococcus aureus [16], 0.195 µg/mL (≈ 0.589 µM). Also, the MIC against Enterococcus sp. was found to be 0.781 µg/mL (≈ 2.36 µM); with Pseudomonas aeruginosa [17], 0.195 µg/mL (≈ 0.589 µM); in the series on Staphylococcus aureus [18], 0.391 µg/mL (≈ 1.18 µM); in [19], 50 µg/mL (≈ 151 µM); against Staphylococcus aureus [20], 0.391 µg/mL (≈ 1.18 µM); in the series on Streptococcus pyogenes [21] it was 0.391 µg/mL (≈ 1.18 µM). For the same compound, the MIC is 12.5 µg/mL (≈ 37.7 µM) in the series on Staphylococcus aureus [22] and 0.781 µg/mL (≈ 2.36 µM) in the series with Staphylococcus aureus [24]. For the same compound, the values for the IC50 with V79-4 and in the series on HepG2 were 58.5 µg/mL (≈ 177 µM) and 37.5 µg/mL (≈ 113 µM), respectively. For the same compound, the Tmax in series [5] was 0.5 h.
Turning to `N[C@@H]1[C@H]2CN(c3nc4c(cc3F)c(=O)c(C(=O)O)cn4-c3ccc(F)cc3F)C[C@@H]12` [TROVAFLOXACIN], the IC50 amounted to 3.77 µg/mL (≈ 9.05 µM) in the series with V79-4 and 11.2 µg/mL (≈ 26.8 µM) in the series on HepG2.
